Measured values as given in the M2OR odorant receptor database.

Experiments:
Settings in all cases: stereoisomer not certain
[1] = molecular target: T1, OR10G2 (Homo sapiens) (UniProt Q8NGC3)
T1 sequence (whole entry): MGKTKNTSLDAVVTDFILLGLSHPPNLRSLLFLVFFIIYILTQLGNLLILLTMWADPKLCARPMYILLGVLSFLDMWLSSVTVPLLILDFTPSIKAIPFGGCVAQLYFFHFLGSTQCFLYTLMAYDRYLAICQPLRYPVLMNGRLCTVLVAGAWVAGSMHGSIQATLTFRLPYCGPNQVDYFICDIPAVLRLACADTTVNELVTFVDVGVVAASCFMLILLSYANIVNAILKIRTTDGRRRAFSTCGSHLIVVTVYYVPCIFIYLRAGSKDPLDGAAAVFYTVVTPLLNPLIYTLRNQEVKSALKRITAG
Outline: (§1)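 Each entry records the cell line, G-protein, co-transfected protein and tags used. Methods varied with the source, often transient luciferase assays in mammalian cell lines. A receptor–molecule pair is called responsive (active) if the original authors judged its signal statistically different from baseline and non-responsive (inactive) otherwise.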

[2] = molecular target: T2, OR10G3 (Homo sapiens) (UniProt Q8NGC4)
T2 sequence (whole entry): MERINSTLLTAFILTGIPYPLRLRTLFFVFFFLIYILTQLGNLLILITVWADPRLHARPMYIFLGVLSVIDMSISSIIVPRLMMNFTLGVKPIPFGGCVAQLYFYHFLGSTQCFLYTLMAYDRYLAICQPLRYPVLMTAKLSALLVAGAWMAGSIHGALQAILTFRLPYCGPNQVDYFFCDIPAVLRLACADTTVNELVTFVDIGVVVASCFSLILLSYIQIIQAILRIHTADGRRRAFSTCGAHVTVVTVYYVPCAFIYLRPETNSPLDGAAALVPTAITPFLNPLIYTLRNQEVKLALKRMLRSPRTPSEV
Outline: as §1

[3] = molecular target: T3, OR10G4 (Homo sapiens) (UniProt Q8NGN3)
T3 sequence (whole entry): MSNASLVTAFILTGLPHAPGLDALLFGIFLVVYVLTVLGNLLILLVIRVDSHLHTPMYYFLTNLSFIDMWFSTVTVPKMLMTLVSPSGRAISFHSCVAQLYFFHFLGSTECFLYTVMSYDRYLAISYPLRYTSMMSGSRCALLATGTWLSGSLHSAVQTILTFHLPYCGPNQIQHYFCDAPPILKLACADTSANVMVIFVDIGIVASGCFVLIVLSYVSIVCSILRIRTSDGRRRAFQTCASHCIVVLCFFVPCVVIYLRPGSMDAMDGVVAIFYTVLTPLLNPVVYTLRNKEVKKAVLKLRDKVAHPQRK
Outline: as §1

[4] = molecular target: T4, OR10G6 (Homo sapiens) (UniProt Q8NH81)
T4 sequence (whole entry): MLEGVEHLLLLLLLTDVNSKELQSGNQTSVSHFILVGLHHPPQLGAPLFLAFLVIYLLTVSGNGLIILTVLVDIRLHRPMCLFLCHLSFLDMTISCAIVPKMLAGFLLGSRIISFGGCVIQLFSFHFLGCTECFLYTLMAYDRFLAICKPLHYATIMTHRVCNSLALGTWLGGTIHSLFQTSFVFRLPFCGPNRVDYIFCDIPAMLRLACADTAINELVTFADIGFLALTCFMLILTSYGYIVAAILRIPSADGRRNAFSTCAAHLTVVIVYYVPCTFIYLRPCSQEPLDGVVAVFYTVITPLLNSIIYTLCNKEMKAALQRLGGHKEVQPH
Outline: as §1

[5] = molecular target: T5, OR10G7 (Homo sapiens) (UniProt Q8NGN6)
T5 sequence (whole entry): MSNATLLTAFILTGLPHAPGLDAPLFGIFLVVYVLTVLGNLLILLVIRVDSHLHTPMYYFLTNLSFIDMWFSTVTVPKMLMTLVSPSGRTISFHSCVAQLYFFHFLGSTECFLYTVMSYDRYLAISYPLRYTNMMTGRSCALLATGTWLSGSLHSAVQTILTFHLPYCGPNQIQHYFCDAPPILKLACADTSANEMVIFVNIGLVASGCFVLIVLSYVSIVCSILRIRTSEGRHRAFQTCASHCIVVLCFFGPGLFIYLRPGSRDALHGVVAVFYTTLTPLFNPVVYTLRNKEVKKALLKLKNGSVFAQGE
Outline: as §1

[6] = molecular target: T6, OR10G8 (Homo sapiens) (UniProt Q8NGN5)
T6 sequence (whole entry): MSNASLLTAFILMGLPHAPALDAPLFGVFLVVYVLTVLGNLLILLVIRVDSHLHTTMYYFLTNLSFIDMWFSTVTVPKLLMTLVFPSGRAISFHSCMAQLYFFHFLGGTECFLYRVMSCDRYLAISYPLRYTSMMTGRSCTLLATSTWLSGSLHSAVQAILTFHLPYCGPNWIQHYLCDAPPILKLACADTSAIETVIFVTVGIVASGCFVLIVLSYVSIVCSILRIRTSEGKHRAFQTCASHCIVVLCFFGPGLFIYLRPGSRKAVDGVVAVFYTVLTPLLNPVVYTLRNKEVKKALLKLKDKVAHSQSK
Outline: as §1

[7] = molecular target: T7, OR10G9 (Homo sapiens) (UniProt Q8NGN4)
T7 sequence (whole entry): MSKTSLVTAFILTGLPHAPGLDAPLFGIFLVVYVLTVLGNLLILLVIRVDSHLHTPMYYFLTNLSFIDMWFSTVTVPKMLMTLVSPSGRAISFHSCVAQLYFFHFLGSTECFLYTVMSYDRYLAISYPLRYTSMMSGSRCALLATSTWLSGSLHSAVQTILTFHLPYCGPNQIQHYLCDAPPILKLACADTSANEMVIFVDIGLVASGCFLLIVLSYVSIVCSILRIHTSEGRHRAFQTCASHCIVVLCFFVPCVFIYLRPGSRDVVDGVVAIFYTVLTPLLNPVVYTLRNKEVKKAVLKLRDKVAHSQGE
Outline: as §1

[8] = molecular target: T8, OR10H1 (Homo sapiens) (UniProt Q9Y4A9)
T8 sequence (whole entry): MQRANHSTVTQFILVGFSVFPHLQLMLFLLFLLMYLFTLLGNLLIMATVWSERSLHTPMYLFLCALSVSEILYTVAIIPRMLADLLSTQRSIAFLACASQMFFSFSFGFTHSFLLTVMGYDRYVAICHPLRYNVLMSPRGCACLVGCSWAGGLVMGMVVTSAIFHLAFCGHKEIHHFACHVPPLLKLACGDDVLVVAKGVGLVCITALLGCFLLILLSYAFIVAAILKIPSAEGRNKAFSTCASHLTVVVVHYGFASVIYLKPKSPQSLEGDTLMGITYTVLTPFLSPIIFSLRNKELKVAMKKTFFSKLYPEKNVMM
Outline: as §1

[9] = molecular target: T9, OR10H2 (Homo sapiens) (UniProt O60403)
T9 sequence (whole entry): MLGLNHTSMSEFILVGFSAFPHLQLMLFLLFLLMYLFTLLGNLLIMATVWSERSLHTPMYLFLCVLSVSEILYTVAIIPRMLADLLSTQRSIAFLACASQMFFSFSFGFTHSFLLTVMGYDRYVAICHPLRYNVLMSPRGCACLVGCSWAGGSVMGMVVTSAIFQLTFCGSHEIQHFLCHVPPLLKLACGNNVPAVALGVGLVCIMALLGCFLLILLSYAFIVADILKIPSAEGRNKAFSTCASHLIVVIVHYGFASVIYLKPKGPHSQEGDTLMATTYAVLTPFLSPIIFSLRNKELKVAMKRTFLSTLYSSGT
Outline: as §1

Measured: odorant receptor agonist call

CC(CO)CS (centres undefined)
inactive: all assays above
